Data from ChEMBL document CHEMBL4387702, “Design and synthesis novel di-carbonyl analogs of curcumin (DACs) act as potent anti-inflammatory agents against LPS-induced acute lung injury (ALI)” (Eur J Med Chem, 2019).
Calls of active or inactive are those of the source. No cut-off for these calls is given here.

Experiments:
RAW264.7 [1] = assay: Inhibition of MAPK/NFkappaB in ICR mouse RAW264.7 cells assessed as reduction in LPS-induced TNFalpha production at 10 uM pretreated for 0.5 hrs followed by LPS challenge and measured after 24 hrs by ELISA relative to control; assay type: cell-based
RAW264.7 [2] = assay: Cytotoxicity against ICR mouse RAW264.7 cells assessed as effect on cell proliferation at 10 uM after 24 hrs by MTT assay; assay type: cell-based; settings: raw264.7, 24 h
[3] = Inhibition of MAPK/NFkappaB in ICR mouse RAW264.7 cells assessed as reduction in LPS-induced TNFalpha production pretreated for 0.5 hrs followed by LPS challenge and measured after 24 hrs by ELISA; assay type: cell-based
[4] = Stability in pH 7.4 phosphate buffer assessed as compound decomposition measured up to 25 mins by UV-Vis spectroscopy; assay type: physicochemical; settings: pH 7.4, 25 min
Method in brief: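 Compound stability was followed by recording UV-visible absorption spectra in phosphate buffer at pH 7.4.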

[5] = target: MAP kinase p38 (Mus musculus) (UniProt P47811+O08911+Q9WUI1+Q9Z1B7); assay: Inhibition of LPS-induced p38 MAPK phosphorylation in ICR mouse RAW264.7 cells at 10 uM preincubated for 0.5 hrs followed by LPS challenge and measured after 30 mins by immunoblotting analysis; assay type: cell-based
Method in brief: (§1)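 RAW 264.7 cells were pretreated with compound for 0.5 h and then stimulated with LPS for 30 min. Lysates were resolved on 10% or 12% SDS-PAGE and transferred to nitrocellulose. Membranes were blocked in TBS (pH 7.6) with 0.05% Tween 20 and 5% milk. Blots were probed for p-p38, p38, p-ERK, ERK, IκBα and GAPDH, detected with HRP secondaries and ECL.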

RAW264.7 [6] = assay: Inhibition of NFkappaB/MAPK signaling in LPS-induced mouse RAW264.7 cells assessed as down regulation of IkappaB expression at 10 uM preincubated for 0.5 hrs followed by LPS-challenge and measured after 30 mins by immunoblotting analysis; assay type: cell-based; method in brief: as §1
[7] = target: Transcription factor p65 (Mus musculus) (UniProt Q04207); assay: Inhibition of LPS-induced NFkappaB p65 nuclear translocation in ICR mouse RAW264.7 cells preincubated for 0.5 hrs followed by LPS challenge and measured after 40 mins by DAPI staining-based immunofluorescence microscopic analysis; assay type: cell-based
Sequence of Transcription factor p65 (Mus musculus) (Q04207 whole entry): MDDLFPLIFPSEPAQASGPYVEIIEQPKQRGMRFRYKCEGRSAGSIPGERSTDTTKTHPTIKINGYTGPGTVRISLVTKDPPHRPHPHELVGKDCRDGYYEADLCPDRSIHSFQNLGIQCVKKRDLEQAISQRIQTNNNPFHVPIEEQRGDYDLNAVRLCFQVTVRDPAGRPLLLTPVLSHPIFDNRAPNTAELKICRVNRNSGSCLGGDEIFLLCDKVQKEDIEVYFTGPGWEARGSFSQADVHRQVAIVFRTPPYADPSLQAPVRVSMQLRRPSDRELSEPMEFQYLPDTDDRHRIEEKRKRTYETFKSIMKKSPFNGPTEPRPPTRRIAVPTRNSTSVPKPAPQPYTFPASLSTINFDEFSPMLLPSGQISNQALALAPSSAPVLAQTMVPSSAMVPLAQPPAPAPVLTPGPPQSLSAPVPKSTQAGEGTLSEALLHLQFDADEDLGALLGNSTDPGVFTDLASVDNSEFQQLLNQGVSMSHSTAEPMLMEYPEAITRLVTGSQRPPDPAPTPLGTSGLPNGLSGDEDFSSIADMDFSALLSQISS
Method in brief: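 RAW 264.7 cells were pretreated with compound for 0.5 h, then given LPS for 40 min (methods) or 45 min (legend). Cells were fixed with 4% paraformaldehyde and permeabilized in methanol. Anti-p65 (1:200) was applied overnight at 4 °C, then PE-conjugated secondary (1:200) for 2 h. Nuclei were stained with DAPI and cells viewed by fluorescence microscopy.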

RAW264.7 [8] = assay: Inhibition of MAPK/NFkappaB signaling in ICR mouse RAW264.7 cells assessed as reduction in LPS-induced IL-6 mRNA expression pretreated for 0.5 hrs followed by LPS challenge and measured after 40 mins by TRIZOL reagent-based RT-qPCR analysis; assay type: cell-based
Method in brief: (§2)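 RAW 264.7 cells were pretreated with compound for 0.5 h and then activated with LPS. Values were normalized to actin and expressed relative to the LPS group.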

RAW264.7 [9] = assay: Inhibition of MAPK/NFkappaB signaling in ICR mouse RAW264.7 cells assessed as reduction in LPS-induced IL1beta mRNA expression pretreated for 0.5 hrs followed by LPS challenge and measured after 40 mins by TRIZOL reagent-based RT-qPCR analysis; assay type: cell-based; method in brief: as §2
RAW264.7 [10] = assay: Inhibition of MAPK/NFkappaB signaling in ICR mouse RAW264.7 cells assessed as reduction in LPS-induced ICAM1 mRNA expression pretreated for 0.5 hrs followed by LPS challenge and measured after 40 mins by TRIZOL reagent-based RT-qPCR analysis; assay type: cell-based; method in brief: as §2
Mus musculus [11] = assay: Antiinflammatory activity in C57BL/6 mouse model of LPS-induced acute lung injury assessed as reduction in total cell count in BALF at 10 mg/kg, ip administered daily for one week prior to LPS challenge and measured after 6 hrs; assay type: functional, organism-based
Method in brief: (§3)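 C57BL/6 mice (eight per group) received 10 mg/kg i.p. daily for one week; vehicle was 0.9% saline. They were then challenged with intratracheal LPS at 5 mg/kg and sacrificed 6 h later. Endpoints were lung wet/dry weight ratio and total and neutrophil cell counts in BALF, reported as mean ± SEM, n = 6.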

Mus musculus [12] = assay: Antiinflammatory activity in C57BL/6 mouse model of LPS-induced acute lung injury assessed as reduction in neutrophil count in BALF at 10 mg/kg, ip administered daily for one week prior to LPS challenge and measured after 6 hrs; assay type: functional, organism-based; method in brief: as §3
Mus musculus [13] = assay: Antiinflammatory activity in C57BL/6 mouse model of LPS-induced acute lung injury assessed as reduction of pathological lesions in lung tissue at 10 mg/kg, ip administered daily for one week prior to LPS challenge and measured after 6 hrs by hematoxylin and eosin staining-based light microscopic analysis; assay type: functional, organism-based
Method in brief: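 Lungs were taken 6 h after intratracheal LPS (5 mg/kg) from C57BL/6 mice pretreated at 10 mg/kg i.p. daily for one week. Tissue was fixed, embedded in paraffin, sectioned at 5 µm and stained with H&E. Injury features examined were edema, congestion, septal thickening, infiltration and tissue destruction, assessed by light microscopy.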

Mus musculus [14] = assay: Antiinflammatory activity in C57BL/6 mouse model of LPS-induced acute lung injury assessed as reduction in TNF-alpha production in serum at 10 mg/kg, ip administered daily for one week prior to LPS challenge and measured after 6 hrs by ELISA; assay type: functional, organism-based
Method in brief: (§4)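 In C57BL/6 mice (eight per group), compound was dosed at 10 mg/kg i.p. once daily for a week, with a 0.9% saline vehicle control. LPS 5 mg/kg was given intratracheally and animals were euthanized with chloral hydrate after 6 h. TNF-α and IL-6 in serum and BALF were measured by ELISA. Data are mean ± SEM, n = 6.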

Mus musculus [15] = assay: Antiinflammatory activity in C57BL/6 mouse model of LPS-induced acute lung injury assessed as reduction in TNF-alpha production in BALF at 10 mg/kg, ip administered daily for one week prior to LPS challenge and measured after 6 hrs by ELISA; assay type: functional, organism-based; method in brief: as §4
Mus musculus [16] = assay: Antiinflammatory activity in C57BL/6 mouse model of LPS-induced acute lung injury assessed as reduction in IL-6 production in BALF at 10 mg/kg, ip administered daily for one week prior to LPS challenge and measured after 6 hrs by ELISA; assay type: functional, organism-based; method in brief: as §4
Mus musculus [17] = assay: Antiinflammatory activity in C57BL/6 mouse model of LPS-induced acute lung injury assessed as reduction in ICAM1 mRNA expression in lung tissue at 10 mg/kg, ip administered daily for one week prior to LPS challenge and measured after 6 hrs by TRIZOL reagent-based RT-qPCR analysis; assay type: functional, organism-based
Method in brief: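 Mouse ALI model with eight C57BL/6 mice per group. Compound was given at 10 mg/kg i.p. daily for one week; controls received 0.9% saline. LPS was instilled intratracheally at 5 mg/kg. Mice were euthanized with chloral hydrate 6 h later and lungs collected. Lung mRNA for each target was quantified by real-time qPCR.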

| IC50 [3] [µM] | Stability [4] | inhibition [5] | inhibition [7] | Compound | inhibition (RAW264.7 [1]) [%] | Activity (RAW264.7 [2]) | inhibition (RAW264.7 [6]) | inhibition (RAW264.7 [8]) | inhibition (RAW264.7 [9]) | inhibition (RAW264.7 [10]) | Activity (Mus musculus [11]) | Activity (Mus musculus [12]) | Activity (Mus musculus [13]) | Activity (Mus musculus [14]) | Activity (Mus musculus [15]) | Activity (Mus musculus [16]) | Activity (Mus musculus [17]) |
| --- | --- | --- | --- | --- | --- | --- | --- | --- | --- | --- | --- | --- | --- | --- | --- | --- | --- |
| 3.69 | Stable | Active | Active | COc1cc(/C=C/C(=O)N2CCC/C(=C\c3cc(OC)c(OC)c(OC)c3)C2=O)ccc1O | 90.9 to 92.5 | Non-Toxic | Active | Active | Active | Active | Active | Active | Active | Active | Active | Active | Active |
| 2.33 | Stable | Active | Active | COc1cc(/C=C/C(=O)N2CCC/C(=C\c3cc(OC)c(OC)c(OC)c3)C2=O)ccc1OC(C)=O | 90.9 to 92.5 | Non-Toxic | Active | Active | Active | Active | Active | Active | Active | Active | Active | Active | Active |
